In ChEMBL document CHEMBL1157562, “Piperazinyl glutamate pyridines as potent orally bioavailable P2Y12 antagonists for inhibition of platelet aggregation” (J Med Chem, 2010):
pIC50, pKi: −log10 of the molar value.

How the values were obtained:
[1] = Antiplatelet aggregation activity against adenosine diphosphate-induced human platelet rich plasma assessed as inhibition of platelet aggregation by turbidimetric method; format: functional; conditions: Homo sapiens, Platelet, Plasma
Method in brief: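 Human PRP, prepared by two-step centrifugation and adjusted to 330 000 platelets/μL with PPP. Compound was preincubated 5 min at 37 °C in 0.5% DMSO, then 20 μM ADP was added. OD626 was read kinetically for 15 min at 37 °C with mixing between reads.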

[2] = molecular target: P2Y purinoceptor 12 (Homo sapiens, UniProt Q9H244); assay: Displacement of [33P]ADP from human recombinant P2Y12 receptor expressed in CHO cells; format: cell-based
P2Y purinoceptor 12, sequence (Q9H244 whole entry): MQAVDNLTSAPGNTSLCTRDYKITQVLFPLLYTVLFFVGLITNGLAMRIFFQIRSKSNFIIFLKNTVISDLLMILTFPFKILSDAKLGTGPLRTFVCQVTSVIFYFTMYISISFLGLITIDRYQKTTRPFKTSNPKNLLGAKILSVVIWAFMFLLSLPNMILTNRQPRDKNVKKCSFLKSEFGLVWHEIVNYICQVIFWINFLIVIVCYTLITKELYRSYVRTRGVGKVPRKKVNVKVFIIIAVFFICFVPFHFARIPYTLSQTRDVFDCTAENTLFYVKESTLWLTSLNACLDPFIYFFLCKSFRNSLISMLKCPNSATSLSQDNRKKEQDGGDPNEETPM
Method in brief: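 Washed membranes from CHO cells expressing synthetic human P2Y12, incubated 1 h at room temperature with 0.2 nM 33P-MeSADP in 50 mM Tris/100 mM NaCl/1 mM EDTA. Compound was tested as a 7-point 3-fold series in triplicate. Nonspecific binding was defined with 300 nM 2-MeSADP, followed by filtration.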

| Structure (SMILES) | pIC50 [1] | pKi [2] |
| --- | --- | --- |
| O=C(O)CC[C@H](NC(=O)c1cccc(-c2ccccc2)n1)C(=O)N1CCN(C(=O)OCC(F)(F)F)CC1 | < 4.00 | 7.03 |
| O=C(O)CC[C@H](NC(=O)c1cccc(-c2ccccc2)n1)C(=O)N1CCN(C(=O)OC2CCCC2)CC1 | < 4.00 | 7.33 |
| CCCCNC(=O)N1CCN(C(=O)[C@H](CCC(=O)O)NC(=O)c2cccc(-c3ccccc3)n2)CC1 | < 4.00 | 6.21 |
| Cc1cccc(N2CCN(C(=O)[C@H](CCC(=O)O)NC(=O)c3cc(-c4ccccc4)ccn3)CC2)c1 | < 4.00 | < 5.24 |
| CCCCCCCCOC(=O)N1CCN(C(=O)[C@H](CCC(=O)O)NC(=O)c2cccc(-c3ccccc3)n2)CC1 | < 4.00 |  |
| CCCCCCN1CCN(C(=O)[C@H](CCC(=O)O)NC(=O)c2cccc(-c3ccccc3)n2)CC1 | < 4.00 | < 5.57 |
| CCCCCS(=O)(=O)N1CCN(C(=O)[C@H](CCC(=O)O)NC(=O)c2cccc(-c3ccccc3)n2)CC1 | < 4.00 | < 5.44 |
| CC(C)(C)CCOC(=O)N1CCN(C(=O)[C@H](CCC(=O)O)NC(=O)c2cccc(-c3ccccc3)n2)CC1 | < 4.00 | 7.38 |
| CCCCC(=O)N1CCN(C(=O)[C@H](CCC(=O)O)NC(=O)c2cccc(-c3ccccc3)n2)CC1 | < 4.00 | 5.84 |
| CCCCCN1CCN(C(=O)[C@H](CCC(=O)O)NC(=O)c2cccc(-c3ccccc3)n2)CC1 | < 4.00 | < 5.44 |
| CCCS(=O)(=O)N1CCN(C(=O)[C@H](CCC(=O)O)NC(=O)c2cccc(-c3ccccc3)n2)CC1 | < 4.00 | < 5.44 |
| CC(C)CN1CCN(C(=O)[C@H](CCC(=O)O)NC(=O)c2cccc(-c3ccccc3)n2)CC1 | < 4.00 | < 5.42 |
| CC(C)OC(=O)N1CCN(C(=O)[C@H](CCC(=O)O)NC(=O)c2cccc(-c3ccccc3)n2)CC1 | < 4.00 | 6.55 |
| O=C(O)CC[C@H](NC(=O)c1cccc(-c2ccccc2)n1)C(=O)N1CCN(C(=O)OCC2CCC2)CC1 | < 4.00 | 7.55 |
| Cc1cccc(N2CCN(C(=O)[C@H](CCC(=O)O)NC(=O)c3cc(-c4ccccc4)cc(-c4ccccc4)n3)CC2)c1 | < 4.00 | 6.82 |
| CCC(=O)N1CCN(C(=O)[C@H](CCC(=O)O)NC(=O)c2cccc(-c3ccccc3)n2)CC1 | < 4.00 | < 5.44 |
| CC(C)(C)OC(=O)CC[C@H](NC(=O)c1cccc(-c2ccccc2)n1)C(=O)N1CCNCC1 | < 4.00 | < 5.25 |
| COCC(=O)N1CCN(C(=O)[C@H](CCC(=O)O)NC(=O)c2cccc(-c3ccccc3)n2)CC1 | < 4.00 | < 5.44 |

| Structure (SMILES) | pIC50 [1] | pKi [2] |
| --- | --- | --- |
| CCOC(=O)N1CCN(C(=O)[C@H](CCC(=O)O)NC(=O)c2cc(-c3ccccc3)ccn2)CC1 | < 4.00 | < 5.24 |
| Cc1cccc(N2CCN(C(=O)[C@H](CCC(=O)O)NC(=O)c3cc(-c4ccccc4)cc(-c4ccccc4)c3)CC2)c1 | < 4.00 | 5.84 |
| CCCCCOC(=O)N1CCN(C(=O)[C@H](CCC(=O)O)NC(=O)c2cc(N(C)CCOC)cc(-c3ccccc3)n2)CC1 | < 4.00 | 8.68 |
| CCCCOC(=O)N1CCN(C(=O)[C@H](CCC(=O)O)NC(=O)c2cc(N(C)CCOC)cc(-c3ccccc3)n2)CC1 | < 4.00 | 8.40 |
| CCOC(=O)N1CCN(C(=O)[C@H](CCC(=O)O)NC(=O)c2cc(N(C)C)cc(-c3ccccc3)n2)CC1 | < 4.00 | 7.35 |
| CCCN(CCC)c1cc(C(=O)N[C@@H](CCC(=O)O)C(=O)N2CCN(C(=O)OCC)CC2)nc(-c2ccccc2)c1 | < 4.00 | 7.35 |
| CCCCCNC(=O)N1CCN(C(=O)[C@H](CCC(=O)O)NC(=O)c2cccc(-c3ccccc3)n2)CC1 | < 4.00 | 7.26 |
| CCCNC(=O)N1CCN(C(=O)[C@H](CCC(=O)O)NC(=O)c2cccc(-c3ccccc3)n2)CC1 | < 4.00 | 6.56 |
| O=C(O)CC[C@H](NC(=O)c1cccc(-c2ccccc2)n1)C(=O)N1CCN(C(=O)OC2CCCCC2)CC1 | < 4.00 | 7.36 |
| O=C(O)CC[C@H](NC(=O)c1cccc(-c2ccccc2)n1)C(=O)N1CCN(C(=O)Nc2ccccc2)CC1 | < 4.00 | 6.07 |
| CCOC(=O)N1CCN(C(=O)[C@H](CCC(=O)O)NC(=O)c2cc(-c3ccccc3)nc(-c3ccccc3)n2)CC1 | < 4.00 | 6.45 |
| COCCOC(=O)N1CCN(C(=O)[C@H](CCC(=O)O)NC(=O)c2cccc(-c3ccccc3)n2)CC1 | < 4.00 | 6.31 |
| CCCC(=O)N1CCN(C(=O)[C@H](CCC(=O)O)NC(=O)c2cccc(-c3ccccc3)n2)CC1 | < 4.00 | 5.51 |
| O=C(O)CC[C@H](NC(=O)c1cccc(-c2ccccc2)n1)C(=O)N1CCN(C(=O)OCCC2CC2)CC1 | < 4.00 | 7.82 |
| Cc1cccc(N2CCN(C(=O)[C@H](CCC(=O)O)NC(=O)c3cccc(-c4ccccc4)n3)CC2)c1 | < 4.00 |  |
| CC(=O)N1CCN(C(=O)[C@H](CCC(=O)O)NC(=O)c2cccc(-c3ccccc3)n2)CC1 | < 4.00 | < 5.44 |
| O=C(O)CC[C@H](NC(=O)c1cccc(-c2ccccc2)n1)C(=O)N1CCN(S(=O)(=O)c2ccccc2)CC1 | < 4.00 | 6.07 |

Now from value to molecule:

| pIC50 [1] | pKi [2] | Structure (SMILES) |
| --- | --- | --- |
| 4.09 | 7.38 | CCCNC(=S)N1CCN(C(=O)[C@H](CCC(=O)O)NC(=O)c2cccc(-c3ccccc3)n2)CC1 |
| < 4.00 |  | COC(=O)N1CCN(C(=O)[C@H](CCC(=O)O)NC(=O)c2cccc(-c3ccccc3)n2)CC1 |
| < 4.30 | 6.32 | CCOC(=O)N1CCN(C(=O)[C@H](CCC(=O)O)NC(=O)c2cc(-c3ccccc3)nc(-c3ccccc3)c2)CC1 |
| < 4.00 | < 5.44 | CN(C)CC(=O)N1CCN(C(=O)[C@H](CCC(=O)O)NC(=O)c2cccc(-c3ccccc3)n2)CC1 |
| 4.06 | 7.48 | CC(C)CCOC(=O)N1CCN(C(=O)[C@H](CCC(=O)O)NC(=O)c2cccc(-c3ccccc3)n2)CC1 |
| < 5.00 | 8.55 | CCCCCOC(=O)N1CCN(C(=O)[C@H](CCC(=O)O)NC(=O)c2cc(CCCCCO)cc(-c3ccccc3)n2)CC1 |
| < 4.00 | 5.73 | O=C(O)CC[C@H](NC(=O)c1cccc(-c2ccccc2)n1)C(=O)N1CCN(C(=O)c2ccccc2)CC1 |
| < 4.00 | 7.27 | CCCCCCNC(=O)N1CCN(C(=O)[C@H](CCC(=O)O)NC(=O)c2cccc(-c3ccccc3)n2)CC1 |
| 4.55 |  | CCCCOC(=O)N1CCN(C(=O)[C@H](CCC(=O)O)NC(=O)c2cccc(-c3ccccc3)n2)CC1 |
| < 4.00 | < 5.42 | CCCN1CCN(C(=O)[C@H](CCC(=O)O)NC(=O)c2cccc(-c3ccccc3)n2)CC1 |
| < 4.00 | 6.71 | O=C(O)CC[C@H](NC(=O)c1cccc(-c2ccccc2)n1)C(=O)N1CCN(C(=O)OCc2ccccc2)CC1 |
| < 5.00 | 8.07 | CCCCCOC(=O)N1CCN(C(=O)[C@H](CCC(=O)O)NC(=O)c2cc(NC(=O)C3CCOCC3)cc(-c3ccccc3)n2)CC1 |
| < 4.00 | < 5.27 | CCOC(=O)N1CCN(C(=O)[C@H](CCC(=O)O)NC(=O)c2ccccn2)CC1 |
| < 4.00 | < 5.44 | CCCCS(=O)(=O)N1CCN(C(=O)[C@H](CCC(=O)O)NC(=O)c2cccc(-c3ccccc3)n2)CC1 |
| 4.10 | 6.54 | CCNC(=O)N1CCN(C(=O)[C@H](CCC(=O)O)NC(=O)c2cccc(-c3ccccc3)n2)CC1 |
| < 4.30 | 6.13 | CCOC(=O)N1CCN(C(=O)CNC(=O)c2cc(-c3ccccc3)cc(-c3ccccc3)n2)CC1 |

| pIC50 [1] | pKi [2] | Structure (SMILES) |
| --- | --- | --- |
| < 5.00 | 8.85 | CCCCCOC(=O)N1CCN(C(=O)[C@H](CCC(=O)O)NC(=O)c2cc(NC(=O)OCCOC)cc(-c3ccccc3)n2)CC1 |
| 4.09 | 7.34 | O=C(O)CC[C@H](NC(=O)c1cccc(-c2ccccc2)n1)C(=O)N1CCN(C(=O)OCC2CCCC2)CC1 |
| < 5.00 | 8.21 | CCCCCOC(=O)N1CCN(C(=O)[C@H](CCC(=O)O)NC(=O)c2cc(NC(C)=O)cc(-c3ccccc3)n2)CC1 |
| 4.25 | 8.10 | CCCCNC(=S)N1CCN(C(=O)[C@H](CCC(=O)O)NC(=O)c2cccc(-c3ccccc3)n2)CC1 |
| < 5.00 | 8.52 | CCCCCOC(=O)N1CCN(C(=O)[C@H](CCC(=O)O)NC(=O)c2cc(NC(=O)CN3CCOCC3)cc(-c3ccccc3)n2)CC1 |
| 4.15 | 7.74 | O=C(O)CC[C@H](NC(=O)c1cccc(-c2ccccc2)n1)C(=O)N1CCN(C(=O)OCCCC(F)(F)F)CC1 |
| 4.25 |  | CCCCCCCOC(=O)N1CCN(C(=O)[C@H](CCC(=O)O)NC(=O)c2cccc(-c3ccccc3)n2)CC1 |
| 4.38 | 8.22 | CCCCCNC(=S)N1CCN(C(=O)[C@H](CCC(=O)O)NC(=O)c2cccc(-c3ccccc3)n2)CC1 |
| 4.12 | 7.82 | CCOC(=O)N1CCN(C(=O)[C@H](CCC(=O)O)NC(=O)c2cc(-c3ccccc3)cc(-c3ccccc3)n2)CC1 |
| 4.41 | 8.05 | CCNC(=S)N1CCN(C(=O)[C@H](CCC(=O)O)NC(=O)c2cccc(-c3ccccc3)n2)CC1 |
| 4.21 |  | CCCOC(=O)N1CCN(C(=O)[C@H](CCC(=O)O)NC(=O)c2cccc(-c3ccccc3)n2)CC1 |
| < 5.00 | 8.24 | CCCCCOC(=O)N1CCN(C(=O)[C@H](CCC(=O)O)NC(=O)c2cc(NC(=O)N3CCCCC3)cc(-c3ccccc3)n2)CC1 |
| 4.82 |  | CCCCCOC(=O)N1CCN(C(=O)[C@H](CCC(=O)O)NC(=O)c2cccc(-c3ccccc3)n2)CC1 |
| < 5.00 | 8.07 | CCCCCOC(=O)N1CCN(C(=O)[C@H](CCC(=O)O)NC(=O)c2cc(CC3CCCCC3)cc(-c3ccccc3)n2)CC1 |
| 4.72 |  | CCCCCCOC(=O)N1CCN(C(=O)[C@H](CCC(=O)O)NC(=O)c2cccc(-c3ccccc3)n2)CC1 |
